Source: PubChem BioAssay (several laboratories)
Avidin fluor = compound fluoresces at 488/530 nm on avidin beads; AID 1775; fluorescence (KMESF) at 10 µM; 0.38% of 220,000 active; compound fluorescence 488/530 nm, flow cytometry; active compounds read high; in the data active = fluorescence above about 47
ABCB1 block = human ABCB1 inhibition, ABCG2 as counter-screen | P08183 | CCRF-Adr cells, JC-1 efflux, flow cytometry | inhibition, % at 6.6 µM | 0.067% of 190,000 active | AID 1326; in the data active = inhibition above about 40%;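 note: 0% = vehicle and 100% = reference inhibitor; higher value means more JC-1 retained so stronger ABCB1 efflux block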
Lmaj promast = Leishmania major promastigote growth inhibition; 9% of 200,000 active; Leishmania major promastigotes, resazurin fluorescence viability; inhibition, % at 10 µM; AID 1063;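 note: promastigotes grown with compound for 44 hours at 28 °C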
ABCG2 block = human ABCG2 inhibition, ABCB1 as counter-screen | Q9UNQ0 | IgMXP3 cells, JC-1 efflux, flow cytometry | inhibition, % at 6.6 µM | 0.1% of 190,000 active;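 active = inhibition above 80%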;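 note: 0% = DMSO and 100% = nicardipine control wells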
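Test system: ABCG2 IgMXP3 and barcoded ABCB1 CCRF-Adr cell mix; Schedule: cells with compound and JC-1, 10 min at 25 °C, rotating, no wash; Technique: flow cytometry of retained JC-1 fluorescence; Measure: % inhibition of efflux relative to nicardipine and DMSO; Controls: nicardipine high and DMSO low controls.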
GSH fluor = compound fluoresces at 488/530 nm on GSH beads | GSH beads flow cytometry, compound fluorescence 488/530 nm; active compounds read high | AID 1776 | fluorescence (KMESF) at 10 µM | 0.25% of 190,000 active; in the data active = fluorescence above about 89;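 note: glutathione beads carrying GST-tagged Bcl family fusion proteins plus one bare bead set; values are compound well signal with DMSO vehicle wells as background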
PKD1 kinase inh = inhibitors of human PKD1 kinase; inhibition, % (no concentration beside the values); Q15139; PKD1 kinase fluorescence polarization assay; 0.056% of 200,000 active
Target sequence (Q15139 whole entry, looked up): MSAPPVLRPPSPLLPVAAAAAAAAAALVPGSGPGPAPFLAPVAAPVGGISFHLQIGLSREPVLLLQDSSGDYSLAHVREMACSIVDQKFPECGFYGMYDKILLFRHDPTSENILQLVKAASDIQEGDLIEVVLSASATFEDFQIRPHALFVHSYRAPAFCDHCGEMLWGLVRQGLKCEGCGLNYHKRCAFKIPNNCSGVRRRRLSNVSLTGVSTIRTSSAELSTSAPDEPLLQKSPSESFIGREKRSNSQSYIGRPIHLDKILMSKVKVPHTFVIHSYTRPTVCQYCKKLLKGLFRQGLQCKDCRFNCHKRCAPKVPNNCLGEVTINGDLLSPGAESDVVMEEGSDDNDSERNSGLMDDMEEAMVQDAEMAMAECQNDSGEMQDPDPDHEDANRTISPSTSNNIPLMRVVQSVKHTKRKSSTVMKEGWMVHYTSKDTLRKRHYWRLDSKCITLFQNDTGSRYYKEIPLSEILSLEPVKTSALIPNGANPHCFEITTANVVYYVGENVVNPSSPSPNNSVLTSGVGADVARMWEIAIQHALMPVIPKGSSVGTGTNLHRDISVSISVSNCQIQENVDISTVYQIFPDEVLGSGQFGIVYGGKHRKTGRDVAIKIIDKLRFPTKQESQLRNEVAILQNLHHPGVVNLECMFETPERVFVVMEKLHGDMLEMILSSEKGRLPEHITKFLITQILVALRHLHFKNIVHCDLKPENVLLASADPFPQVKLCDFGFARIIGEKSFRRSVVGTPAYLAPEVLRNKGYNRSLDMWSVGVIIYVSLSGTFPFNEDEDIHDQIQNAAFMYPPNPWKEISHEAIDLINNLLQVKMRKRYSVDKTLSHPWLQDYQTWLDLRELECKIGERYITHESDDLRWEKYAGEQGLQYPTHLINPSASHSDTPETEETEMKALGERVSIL
* marks the source's active call; other numbers are inactive results; x = no result shown. This is one part of a sample in which hits are shown more often than they occur. Cut-off read from the data, not from the text of the source, unless noted: active = inhibition above about 50%; inactive = the rest.

SMILES	Avidin fluor	ABCB1 block	Lmaj promast	ABCG2 block	GSH fluor	PKD1 kinase inh
Cc1[nH]c2ccc(F)cc2c1CCN(Cc1cccnc1)C(=S)Nc1ccccc1	26	1	100*	2	10	1
CCCC(NCC(O)COc1ccc(-c2ccccc2)cc1)c1ccccc1 (configuration not stated)	16	1	82*	0	7	-1
COc1ccc(CN2C(=O)NC3(CCCC3)C2=O)cc1F	12	0	2	0	69	-4
CN(C)CCCN(C(=O)CCc1ccccc1)c1nc2ccc(Br)cc2s1	13	1	61*	3	13	-10
O=C(NCC1(c2ccccc2)CCCC1)c1ccccc1Br	10	1	55*	7	11	-9
CC(=O)c1ccc(NC(=S)N(CCCN(C)C)Cc2ccccc2)cc1	6	x	x	x	x	x
c1ccc(-c2nc(N3CCOCC3)c3ccccc3n2)nc1	34	1	99*	18	24	2
COc1cc(Br)cc(CN2CCN(C/C=C/c3ccccc3)CC2)c1O	8	1	88*	1	54	-11
O=C1CSC(c2ccc([N+](=O)[O-])cc2)N1C1CCCCC1 (configuration not stated)	15	1	14	3	11	1
Cc1oc(-c2cccs2)nc1CN1CCN(CCC(C)C)C(CCO)C1 (configuration not stated)	8	0	84*	0	10	0
Cc1ccc(N(Cc2ccc(C(=O)NCCSc3ccccn3)cc2)S(C)(=O)=O)cc1C	14	1	68*	11	9	-8
O=C(Cc1ccc([N+](=O)[O-])cc1)N1N=C(c2ccncc2)CC1(O)C(F)(F)F (configuration not stated)	8	0	39	1	13	-9
Cc1ccnc(NC(=O)C2CCN(S(=O)(=O)c3cccc4nsnc34)CC2)c1	6	1	10	1	46	10
CN1/C(=C\C=O)C(C)(C)c2ccccc21	24	1	11	4	20	6
CN(C)S(=O)(=O)c1cccc(-c2cn3ccccc3n2)c1	15	1	6	3	13	1
CCOC(=O)c1ccc2ncc(C(=O)OCC)c(NCCCN3CCOCC3)c2c1	34	6	60*	10	16	-12
c1ccc2c(-c3[nH]ncc3CNCCCn3ncc4ccccc43)cccc2c1	10	0	77*	1	18	0
CCCCN(CC)CCCNC(=S)Nc1ccc2nc(N3CCN(CC)CC3)cc(C)c2c1	11	1	96*	1	19	4
COc1ccc(C2CC(=O)c3cnn(-c4nc(C)cc(C)n4)c3C2)cc1OC (configuration not stated)	6	x	x	x	x	x
COc1ccc(C(=O)C2CCCN(Cc3cccn3-c3ccc(Cl)cn3)C2)c(OC)c1 (configuration not stated)	12	1	95*	3	13	1
CCN=C1SC(C(=O)Nc2ccc(OC)cc2)CC(=O)N1CC (configuration not stated)	3	0	0	2	12	0
CN(C)c1ccc(C(CNC(=O)c2ccccc2Br)c2c[nH]c3ccccc23)cc1 (configuration not stated)	17	x	94*	6	10	-2
COc1ccc(C(C)NC(=O)c2ccc([N+](=O)[O-])cc2)cc1OC (configuration not stated)	2	2	-10	15	7	-10
OCCC1CN(Cc2ccc(C(F)(F)F)cc2)CCN1Cc1ccccc1 (configuration not stated)	6	0	49	1	14	-2
COc1cccc(C(=O)Nc2cc(NC(=O)c3ccco3)ccc2OC)c1	7	0	2	0	40	-1
SMILES	Avidin fluor	ABCB1 block	Lmaj promast	ABCG2 block	GSH fluor	PKD1 kinase inh
COc1ccc(C(=O)N/C(=C\c2ccco2)C(=O)NC2CCS(=O)(=O)C2)cc1 (configuration not stated)	8	0	-7	1	13	0
CCOc1ccc2nc(SCc3ccccc3C#N)sc2c1	15	1	-7	16	11	-15
Cc1cccc(Nc2nnc(SCC(=O)Nc3cccc(S(=O)(=O)N4CCCCC4)c3)s2)c1	15	-1	43	-3	8	1
Cc1ccc(N2C(=O)C(F)(F)C2c2ccccc2)cc1 (configuration not stated)	9	0	8	2	12	-2
COc1ccc(Nc2cc(C)c3ccccc3n2)cc1	6	2	83*	9	22	-7
CC(C)(C#CCN1CCCCC1)OCCOC(c1ccccc1)c1ccccc1	6	2	22	2	18	-9
Fc1ccc(NC(=S)Nc2ccc(Cl)cc2)cc1	9	1	63*	3	12	1
Cc1ccccc1C(=O)N1CCN(c2ccc([N+](=O)[O-])c(NCc3cccnc3)c2)CC1	3	6	25	8	6	3
CN1CCN(C(=S)SCc2nc(N)nc(Nc3ccc(F)cc3)n2)CC1	10	0	22	3	9	-2
CC(=O)NC(CCS(C)(=O)=O)C(=O)Nc1c(C)cccc1C (configuration not stated)	8	0	-6	1	25	8
Cc1ccc(-n2c(CCc3ccccc3)nnc2SCC(=O)NCc2ccccc2)cc1C	11	9	54*	29	24	-1
CC1Cc2ccccc2N1C(=O)C1CCN(S(=O)(=O)Cc2ccccc2)CC1 (configuration not stated)	4	1	54*	3	12	2
O=C(COC(=O)CNS(=O)(=O)c1ccc(F)c(F)c1F)Nc1ccc(OC(F)F)cc1	11	1	82*	4	10	3
O=C(NCC(c1ccco1)N1CCCCC1)c1ccc2c(c1)S(=O)(=O)c1ccccc1C2=O (configuration not stated)	25	0	35	1	7	-6
Cc1cccc(Nc2ncnc3ccccc23)c1	2	1	88*	5	19	8
O=C(O)CC(=O)Nc1cc(Cl)ccc1O	7	0	1	0	33	4
CC1CCN(CCNC(=S)Nc2ccc(Cl)cc2)CC1	5	1	66*	4	20	-2
CC(C)CCN1CCN(Cc2nc(-c3ccc(F)cc3)cs2)CC1CCO (configuration not stated)	3	0	82*	-3	11	-5
O=C(N/N=C/c1ccc(N2CCOCC2)s1)c1ccccc1Cl	6	-2	-7	-7	17	4
Cc1ccc(C2=N/C(=C\N3CCCCC3)C(=O)O2)cc1	89*	2	11	5	31	-6
Cc1cccc(/C(N)=N/OC(=O)N2c3ccccc3Sc3ccccc32)c1	31	0	71*	1	12	-1
CC1CCCC(NC(=O)COC(=O)CCc2ccccc2)C1C (configuration not stated)	11	0	-9	-1	16	5
COc1cc2cc(C(c3nnnn3C3CCCCC3)N(C)C3CCCCC3)c(=O)[nH]c2cc1OC (configuration not stated)	36	24	72*	22	25	3
O=[N+]([O-])c1cccc(-c2csc(N/N=C/c3cccc(O)c3)n2)c1	11	-1	98*	-2	11	-2
O=C(CN1CCN(Cc2ccc3c(c2)OCO3)CC1)N1CCc2[nH]c3ccccc3c2C1	11	2	82*	36	30	-4
O=C(c1cnccn1)N1CCN(c2ccccc2)CC1	10	1	-4	4	25	-6
